The list is not random: actives were taken first. Their share in the collection is about 4.5%.
OX1R antag-1 – human HCRTR1 antagonism; O43613; CHO/OX1R cells, Fluo-8 calcium fluorescence, orexin A; inhibition, % at 5 µM; 0.43% of 330,000 active; AID 434989;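 active = inhibition above its plate's threshold, mean inhibition of all tested compounds on the plate plus 3 SD, cut at about 37% in these data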;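 also: 0% = orexin A challenge wells and 100% = SB-334867-A antagonist wells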
GPR7 antagonist – antagonists of human GPR7 (neuropeptides B/W receptor 1); 1.1% of 290,000 active; P48145; inhibition, % at 4.4 µM; GPR7-expressing cells, fluorescence antagonist assay; in the data active = inhibition above about 16%, passing the limit was not always enough;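 also: cells stimulated with the agonist NPW; 0% = agonist with vehicle and 100% = vehicle without agonist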
Target sequence (P48145 whole entry, looked up): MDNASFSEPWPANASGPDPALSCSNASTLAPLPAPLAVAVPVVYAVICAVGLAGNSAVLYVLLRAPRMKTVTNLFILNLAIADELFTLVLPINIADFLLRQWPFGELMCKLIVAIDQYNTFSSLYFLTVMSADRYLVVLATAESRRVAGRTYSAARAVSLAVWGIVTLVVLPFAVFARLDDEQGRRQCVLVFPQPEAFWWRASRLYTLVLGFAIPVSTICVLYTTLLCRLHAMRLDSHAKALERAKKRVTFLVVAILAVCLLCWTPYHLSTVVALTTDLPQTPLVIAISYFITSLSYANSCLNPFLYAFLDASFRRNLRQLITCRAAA
OX1R antag-2 – blocks the human orexin 1 receptor | OX1R-expressing cells, FRET antagonist read-out | inhibition, % at 6.6 µM | 1.8% of 330,000 active; in the data active = inhibition mostly above about 38%, no sharp cut-off; inactive = mostly below about 40%;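 also: 0% = agonist challenge alone and 100% = reference antagonist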
TAAR1 ag – agonists of human TAAR1. Q96RJ0. CHO RD-HGA16 TAAR1, Fluo-8 calcium fluorescence; vehicle wells 0%, saturating PEA agonist 100%. activation, % at 3 µM. 0.99% of 360,000 active. AID 624467;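 active = activation above the mean activation of all test compounds in the run plus 3 SD, cut at about 38% in these data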
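Assay system: CHO-derived RD-HGA16 cells with stable Gα16 and human TAAR1; timing: 17-24 h seeding, 75 min 37 °C dye, 30 min RT; read-out: % activation from peak over basal fluorescence ratio, DMSO-to-PEA scaled; measured by: kinetic Fluo-8 calcium fluorescence; benchmarks: low control DMSO, high control PEA (EC100); doses: 3 µM single concentration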
CHO parental Ca – signal in parental CHO cells, OX1R antagonist counter-screen; 0.63% of 330,000 active; parental CHO-K1, ATP-induced calcium, Fluo-8 fluorescence; AID 463079; inhibition, % at 5.6 µM;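 active = inhibition above that plate's mean sample inhibition plus 3 SD, cut at about 26% in these data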;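 also: 0% = ATP-challenged DMSO wells and 100% = DMSO wells without ATP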
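Test system: untransfected parental CHO cell line. Compound: one dose, 5.6 µM nominal. Detection: intracellular calcium via Fluo-8 no-wash fluorescent dye. Measure: % inhibition. Benchmarks: ATP-challenged DMSO wells low, unchallenged DMSO wells high.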
TAAR1 antagonist – antagonists of human TAAR1; Q96RJ0; CHO RD-HGA16 TAAR1, Fluo-8 calcium fluorescence, antagonist; inhibition, % at 3 µM; 1.5% of 360,000 active; AID 624466;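 active = inhibition above a per-plate cutoff, the mean inhibition of test compounds on that plate plus 3 SD, cut at about 49% in these data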;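 also: 0% = DMSO plus EC80 beta-PEA response and 100% = DMSO alone without agonist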
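System: RD-HGA16 CHO cells with stable hTAAR1 and Gα16 | Probe or stimulus: EC80 β-phenethylamine stimulus | Dosing: 3 µM, single point | Times: Dye loading 75 min at 37 °C, then 30 min room temperature | Measured by: Fluo-8 calcium-sensitive fluorescence | Read-out basis: % inhibition of agonist calcium response | Replicates: n of 1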
* hit, by the source's call; . = no result given.

SMILES	OX1R antag-1	GPR7 antagonist	OX1R antag-2	TAAR1 ag	CHO parental Ca	TAAR1 antagonist
CCN(CCCNC(=O)CCc1nc(-c2ccc(OC)cc2)no1)c1cccc(C)c1	29	1	55*	3	-7	9
CC(O)(c1ccc(F)c(F)c1)c1nc(-c2ccoc2)cs1 (stereo unspecified)	.	.	.	3	.	7
CCOC(=O)c1ccc(NC(=O)c2cc3c(s2)CCC3)cc1	-5	-8	70*	0	-7	-47
Cn1c(=O)[nH]c(=O)c2c1nc1n2CCCN1Cc1ccccc1	-30	-16	4	0	-12	-29
C=CCOc1ccc(C=CC(=O)c2c(O)c(OC)c(OC)c(OC)c2OC)cc1	.	.	.	2	.	69*
CC(C)(C)OC(=O)C[C@H]1C/C=C\C[C@H](CC(=O)N(CCO)Cc2ccccc2)C(=O)N[C@H](C(C)(C)C)COC1=O	-10	.	39	14	-15	31
Cc1nc(C(=O)Nc2ccc(F)cc2)nn1-c1ccc([N+](=O)[O-])cc1	-12	4	55*	4	-8	11
Cc1ccc(NC(=O)C2CCN(S(=O)(=O)c3ccc4c(c3)NC(=O)C(C)S4)CC2)c(Cl)c1 (stereo unspecified)	-17	0	-2	2	-9	30
Cc1ccc(NC(=O)CCCNC(=O)c2ccc(Cl)cc2)nc1	-6	-4	17	-1	-4	-24
COc1ccc(-n2nc(C(=O)NCC(=O)NCc3cccc(F)c3)c3ccccc3c2=O)cc1Cl	-22	7	10	15	-4	50*
Cc1c(C(=O)Nc2ccncc2)sc2nc(-c3ccc(F)cc3)cn12	-5	-8	13	10	77*	3
Oc1ccc(N2CCN(C(=S)NCCc3ccccc3)CC2)cc1	-14	0	24	31	-4	9
O=C(NCc1nc2ccccc2[nH]1)C1=C[C@H](c2ccccc2)C[C@H](OCc2ccc(CO)cc2)O1	-28	-10	13	5	-23	26
Cc1sc2cc3c(c(C(=O)c4ccccc4)[n+]2c1C)-c1cccc2cccc-3c12	0	-10	20	1	2	-5
COc1ccc(NC(=O)CS(=O)CC(=O)Nc2ccc(-n3cnnn3)c(C)c2)cc1 (stereo unspecified)	-7	-10	13	-1	-8	7
COc1ccc(Cl)cc1-c1cc(C(=O)Nc2ccc(C)c(NS(C)(=O)=O)c2)[nH]n1	.	.	.	9	.	40
O=C(c1cccc([N+](=O)[O-])c1)c1ccc2c(c1)C(=O)NC2=O	-1	-3	54*	5	10	8
CN(CC(=O)Nc1ccccc1Cl)C(=O)COC(=O)c1cc([N+](=O)[O-])ccc1N1CCOCC1	-18	.	43	-1	-21	2
C/C(=N\Nc1ccc([N+](=O)[O-])cc1)c1ccc(-n2nncc2C)cc1	-15	0	16	15	-6	57*
CC(C)N1CCN(C(=O)c2ccc(NC(=O)c3ccc(Br)o3)cc2)CC1	4	.	11	3	1	3
CC(=O)c1ccc(S(=O)(=O)NC2CCSc3ccccc32)cc1 (stereo unspecified)	-7	1	19	1	-6	2
Cc1ccc(N(C)S(=O)(=O)c2ccc3c(c2)CC(C)N3C(=O)C2CC2)cc1 (stereo unspecified)	-29	7	4	-1	-1	49*
COC(=O)C(Cc1ccc(O)cc1)NC(=O)CCNC(=O)c1ccco1 (stereo unspecified)	-2	-10	11	-3	5	8
CC1(C)C=Cc2c(ccc3c2OC[C@H](c2ccc(O)cc2O)C3)O1	52*	.	0	17	79*	2
COC(=O)c1ccccc1NC(=O)c1ccc2c(c1)OCCCO2	-5	-13	59*	-3	-16	3
SMILES	OX1R antag-1	GPR7 antagonist	OX1R antag-2	TAAR1 ag	CHO parental Ca	TAAR1 antagonist
Clc1ccc2c(c1)-c1nnc(Br)n1-c1ccccc1S2	20	-2	60*	8	2	9
Cc1nn2c(-c3ccccc3)nnc2c2ccccc12	-13	-21	64*	-1	-18	6
O=[N+]([O-])c1ccc(Sc2nccn2Cc2ccccc2)c([N+](=O)[O-])c1	-33	-7	38*	2	-15	-18
CC(=O)N(c1ccc2oc(=O)sc2c1)S(=O)(=O)c1ccccc1	-13	-8	17	2	3	7
Cc1ccc(Cn2nnc3c(=O)n(CC(=O)OCc4ccccc4)cnc32)cc1	36	5	9	9	31*	21
Cc1cccc(-n2c(C)nc3c(cnn3-c3ccc(F)cc3)c2=O)c1	28	3	54	3	35*	29
CCC(=O)N/C(=N/c1nc(C)cc(C)n1)Nc1cccc(OC)c1	-30	1	3	13	-29	-21
CN(CC(=O)Nc1ccccc1Br)C(=O)c1cc(Cl)nc2ccccc12	-24	.	4	7	-14	15
O=C(COC(=O)c1ccccc1)NCc1cccs1	-6	-11	5	0	-6	-6
O=S(=O)(c1ccc(SCCOc2ccc(Cl)cc2)nc1)N1CCCC1	2	.	-6	0	30*	-10
CC(=O)Nc1ccc(S[C@@H](CCN2CC[C@H](C(C)(C)C)CCC2=O)c2ccccc2)cc1	-15	.	10	17	-22	49*
COC(=O)c1ccccc1OC(=O)c1cc2ccccc2oc1=O	-29	10	31*	0	-7	-16
CCOc1ccc(OCCNC(=O)c2cc(C3CC3)nc3c2cnn3C(C)C)cc1	.	.	.	2	.	60*
COc1cccc(CNc2ccc(S(=O)(=O)Nc3nccs3)cc2)c1O	-10	17*	4	8	-6	12
Cc1cccc(C(=O)N(CC(=O)Nc2sc(C)c(C)c2C(N)=O)C2CCCC2)c1	-29	-4	27	16	-36	36
COC(=O)C1=C(C)NC2=C(C(=O)CCC2)C1c1ccc(-c2ccsc2C(=O)OC)o1 (stereo unspecified)	8	4	12	45*	-3	28
COc1ccc(-c2nc3ccccc3n2Cc2ccccc2)cc1	-22	4	22	2	-25	0
Cc1cc(C(C)(C)C)cc(C)c1CC1=NCCN1	-8	0	6	32	-7	-23
C[C@@H]1ON(C)[C@H]2C[C@H]3c4cc(-c5ccc(F)cc5)ccc4CCN3C[C@@H]12	.	.	.	2	.	-15
CCOC(=O)C=Nc1c(N)n(C)c(=O)n(C)c1=O	-1	-4	19	0	16	-27
COc1ccc(Cc2nc(-c3ccc(NC(=O)c4cccnc4)cc3)no2)cc1	1	-7	22	55*	11	40
